Laboratory results from ChEMBL document CHEMBL1144782, “Isoindolo[2,1-a]quinoxaline derivatives, novel potent antitumor agents with dual inhibition of tubulin polymerization and topoisomerase I” (2008).

Tests used:
Format in all cases: functional
NCI-H226 = experiment: Antitumor activity against human NCI-H226 cells
Summary of the method: (§1)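 Run by the NCI in its in vitro disease-oriented screen of about 60 human tumour cell lines. For each line it reports pGI50 (50% net growth inhibition), pTGI (total growth inhibition) and pLC50 (50% net cell death), each as –log molar concentration. Where an effect was not reached within the tested range, the highest tested concentration was used.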

NCI-H460 = experiment: Antitumor activity against human NCI-H460 cells; summary of the method: as §1
HCC 2998 = experiment: Antitumor activity against human HCC2998 cells; summary of the method: as §1
HCT-116 = experiment: Antitumor activity against human HCT116 cells; summary of the method: as §1
KM12 = experiment: Antitumor activity against human KM12 cells; summary of the method: as §1
SF-539 = experiment: Antitumor activity against human SF539 cells; summary of the method: as §1
SNB-19 = experiment: Antitumor activity against human SNB19 cells; summary of the method: as §1
SNB-75 = experiment: Antitumor activity against human SNB75 cells; details: Homo sapiens, SNB-75; summary of the method: as §1
LOX IMVI = experiment: Antitumor activity against human LOXIMVI cells; summary of the method: as §1
SK-MEL-5 = experiment: Antitumor activity against human SKMEL5 cells; summary of the method: as §1
UACC-257 = experiment: Antitumor activity against human UACC257 cells
Summary of the method: (§2)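 NCI 60-cell-line screen. Parameters were GI50 (50% net growth inhibition), TGI and LC50, each reported as –log molar concentration. Where an effect was not reached within the tested range, the highest tested concentration was used in the calculation.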

IGROV-1 = experiment: Antitumor activity against human IGROV1 cells; summary of the method: as §1
OVCAR-4 = experiment: Antitumor activity against human OVCAR4 cells; summary of the method: as §1
OVCAR-5 = experiment: Antitumor activity against human OVCAR5 cells; summary of the method: as §1
786-0 = experiment: Antitumor activity against human 786-0 cells; summary of the method: as §1
BT-549 = experiment: Antitumor activity against human BT549 cells; summary of the method: as §1
MCF7 [1] = experiment: Cell viability against human MCF7 cells at 10 uM
CCRF-CEM [2] = experiment: Antitumor activity against human CCRF-CEM cells; summary of the method: as §1
SR = experiment: Antitumor activity against human SR cells; summary of the method: as §2
A549 = experiment: Antitumor activity against human A549 cells; summary of the method: as §1
EKVX = experiment: Antitumor activity against human EKVX cells; summary of the method: as §1
MCF7 [3] = experiment: Antitumor activity against human MCF7 cells; summary of the method: as §1
[4] = Antitumor activity against human […] cells; summary of the method: as §1
CCRF-CEM [5] = experiment: Growth inhibition of human vinblastine-resistant CEM cells after 72 hrs by MTT assay
Summary of the method: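 Growth inhibition by MTT after 72 h incubation. Resistant sublines: LoVoDoxo and MCF-7 MDR were kept in 0.1 µg/mL doxorubicin; CEMVbl-100 was selected against vinblastine. GI50 given as mean ± SEM of three independent experiments. Resistance index is resistant-line GI50 over parental GI50.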

CCRF-CEM [6] = experiment: Resistance index, Ratio of GI50 for human vinblastine-resistant CEM cells to GI50 for human CEM cells
[7] = read-out: Log LC50 (the source's name) (converted)

## Cc1cc2[nH]c(=O)c3c4ccccc4cn3c2cc1C
NCI-H226
  GI50: 15.1 µM
  LC50 (50% net cell kill): 89.1 µM
NCI-H226; read-out: pTGI (converted)
  TGI: 36.3 µM
NCI-H460
  GI50: 4.47 µM
NCI-H460; [7]
  CC50: 63.1 µM
NCI-H460; read-out: pTGI (converted)
  TGI: 20.4 µM
HCC 2998
  GI50: 4.07 µM
  LC50: 50.1 µM
HCC 2998; read-out: pTGI (converted)
  TGI: 16.6 µM
HCT-116
  GI50: 1580 nM
  LC50: 6.17 µM
HCT-116; read-out: pTGI (converted)
  TGI: 3.09 µM
KM12
  GI50: 7.08 µM
  LC50 (50% net cell death): 52.5 µM
KM12; read-out: pTGI (converted)
  TGI: 21.4 µM
SF-539
  GI50: 11.2 µM
  LC50 (50% net cell kill): 64.6 µM
SF-539; read-out: pTGI (converted)
  TGI: 26.9 µM
SNB-19
  GI50: 16.2 µM
SNB-19; [7]
  CC50: 83.2 µM
SNB-19; read-out: pTGI (converted)
  TGI: 36.3 µM
SNB-75
  GI50: 15.5 µM
  LC50: 58.9 µM
SNB-75; read-out: pTGI (converted)
  TGI: 30.2 µM
LOX IMVI
  GI50: 2040 nM
  LC50 (50% net cell kill): 7.94 µM
LOX IMVI; read-out: pTGI (converted)
  TGI: 3.98 µM
SK-MEL-5
  GI50: 13.5 µM
  LC50: 64.6 µM
SK-MEL-5; read-out: pTGI (converted)
  TGI: 29.5 µM
UACC-257
  GI50: 20.4 µM
  LC50: 63.1 µM
UACC-257; read-out: pTGI (converted)
  TGI: 35.5 µM
IGROV-1
  GI50: 12.3 µM
IGROV-1; [7]
  CC50: 57.5 µM
IGROV-1; read-out: pTGI (converted)
  TGI: 26.9 µM
OVCAR-4
  GI50: 13.5 µM
  LC50 (50% net cell kill): 56.2 µM
OVCAR-4; read-out: pTGI (converted)
  TGI: 27.5 µM
OVCAR-5
  GI50: 13.8 µM
  LC50 (50% net cell death): 55 µM
OVCAR-5; read-out: pTGI (converted)
  TGI: 27.5 µM
786-0
  GI50: 10.7 µM
786-0; [7]
  CC50: 47.9 µM
786-0; read-out: pTGI (converted)
  TGI: 22.9 µM
BT-549
  GI50: 19.5 µM
  LC50 (50% net cell kill): 85.1 µM
BT-549; read-out: pTGI (converted)
  TGI: 40.7 µM
MCF7 [1]
  Activity: 0%
CCRF-CEM [2]
  GI50: 10 µM
  LC50: 97.7 µM
CCRF-CEM [2]; read-out: pTGI (converted)
  TGI: 30.9 µM
SR
  GI50: 2570 nM
  LC50: 49 µM
SR; read-out: pTGI (converted)
  TGI: 5.75 µM
A549
  GI50: 14.8 µM
A549; [7]
  CC50: 95.5 µM
A549; read-out: pTGI (converted)
  TGI: 38 µM
EKVX
  GI50: 13.5 µM
  LC50 (50% net cell kill): 75.9 µM
EKVX; read-out: pTGI (converted)
  TGI: 31.6 µM
MCF7 [3]
  GI50: 11.7 µM
  LC50 (50% net cell kill): > 100 µM
MCF7 [3]; read-out: pTGI (converted)
  TGI: > 100 µM
[4]
  GI50: 8.32 µM
  LC50: 60.3 µM
[4]; read-out: pTGI (converted)
  TGI: 23.4 µM
CCRF-CEM [5]
  GI50: 15.1 µM
CCRF-CEM [6]
  RatioGI50: 0.97
